Laboratory results from ChEMBL document CHEMBL1138292, “Discovery of a tetrazole-based growth hormone secretagogue: 4-(hydroxybutyl)carbamic acid 2-{5-[1-(2-amino-2-methylpropionylamino)-2- benzyloxyethyl]tetrazol-1-yl}ethyl ester (BMS-317180)” (J Med Chem, 2007).
Activity calls are given as the source filed them. The calls are words filed in the database; no cut-off is given here.

Tests used:
[1] = molecular target: Growth hormone secretagogue receptor type 1 (Homo sapiens, UniProt Q92847); assay: Intrinsic activity at human GHS receptor in H4 glioma cells assessed by measuring intracellular calcium concentration by FLIPR assay; type: functional, cell-based
Summary of the method: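 H4 glioma cells with endogenous human GHS receptor expression enhanced by RAGE activation. Agonist-stimulated intracellular calcium mobilization read with a calcium-sensitive fluorescent probe in FLIPR.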

Rattus norvegicus = assay: Increase in plasma growth hormone level in iv dosed Wistar rat after 15 mins by radioimmunoassay; type: functional; conditions: 0.25 h
Summary of the method: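 Anesthetized rats, groups of five, dosed iv in 10% ethanol, […] saline (v/v) vehicle at 10 mL/kg. Abdominal aorta blood sampled at 15 min; plasma rat GH measured by a modified radioimmunoassay kit.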

Canis familiaris [2] = assay: Increase in plasma growth hormone level in Beagle dog at 0.52 to 52.3 umol/kg, po; type: functional, organism-based; conditions: Canis lupus familiaris
Summary of the method: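 Conscious beagle dogs given single oral doses of 0.52 to 52.3 µmol/kg, water as vehicle control; plasma GH followed over a 4 h time course.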

[3] = Bioavailability in rat at 15 umol/kg, po; type: ADME, organism-based; conditions: in vivo
Summary of the method: (§1)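 Fasted animals (rat, cynomolgus monkey, beagle dog) given single oral doses of 15, 10 and 10 µmol/kg respectively; intravenous reference dose 5 µmol/kg in all species. Oral bioavailability, half-life and plasma clearance derived from the plasma profiles.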

[4] = Half life in rat at 15 umol/kg, po; type: ADME, organism-based; conditions: in vivo; summary of the method: as §1
[5] = Bioavailability in Beagle dog at 10 umol/kg, po; type: ADME, organism-based, Canis lupus familiaris; conditions: in vivo; summary of the method: as §1
[6] = Half life in Beagle dog at 10 umol/kg, po; type: ADME, organism-based, Canis lupus familiaris; conditions: in vivo; summary of the method: as §1
[7] = Plasma clearance in rat at 15 umol/kg, po; type: ADME, organism-based; summary of the method: as §1
Canis familiaris [8] = assay: Plasma clearance in Beagle dog at 10 umol/kg, po; type: ADME, organism-based, Canis lupus familiaris; conditions: in vivo; summary of the method: as §1
Hepatocyte = assay: Toxicity in human hepatocytes upto 250 ug/mL; type: cell-based
Summary of the method: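 Human hepatocyte hepatotoxicity assay run at concentrations up to 250 µg/mL.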

Cytochrome P450 3A4 = Cytochrome P450 3A4 (Homo sapiens, UniProt P08684); assay: Inhibition of CYP3A4; type: ADME
Cytochrome P450 2C9 = Cytochrome P450 2C9 (Homo sapiens, UniProt P11712); assay: Inhibition of CYP2C9; type: ADME
Cytochrome P450 2C19 = Cytochrome P450 2C19 (Homo sapiens, UniProt P33261); assay: Inhibition of CYP2C19; type: ADME
Cytochrome P450 2D6 = Cytochrome P450 2D6 (Homo sapiens, UniProt P10635); assay: Inhibition of CYP2D6; type: ADME
Cytochrome P450 1A2 = molecular target: T1, Cytochrome P450 1A2 (Homo sapiens, UniProt P05177); assay: Inhibition of CYP1A2; type: ADME
T1 sequence (P05177 whole entry): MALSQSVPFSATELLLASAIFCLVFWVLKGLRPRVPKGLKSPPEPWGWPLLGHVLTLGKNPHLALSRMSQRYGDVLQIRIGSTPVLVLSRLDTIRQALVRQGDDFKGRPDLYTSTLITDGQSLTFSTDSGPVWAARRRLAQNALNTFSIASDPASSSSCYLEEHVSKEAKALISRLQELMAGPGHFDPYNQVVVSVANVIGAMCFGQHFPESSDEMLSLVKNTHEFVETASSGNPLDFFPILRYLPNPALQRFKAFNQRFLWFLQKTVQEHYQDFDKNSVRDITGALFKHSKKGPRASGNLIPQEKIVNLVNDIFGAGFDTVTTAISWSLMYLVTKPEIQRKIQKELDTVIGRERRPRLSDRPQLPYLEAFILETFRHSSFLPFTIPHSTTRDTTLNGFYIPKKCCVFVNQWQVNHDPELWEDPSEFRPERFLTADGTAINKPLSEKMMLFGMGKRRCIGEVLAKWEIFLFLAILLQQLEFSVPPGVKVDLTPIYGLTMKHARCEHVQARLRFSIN

[9] = Solubility at pH 4; type: physicochemical; conditions: buffer
Salmonella typhimurium [10] = assay: Mutagenic effect on Salmonella Typhimurium TA98 by Ames test; type: toxicity, organism-based; conditions: salmonella enterica subsp. enterica serovar typhimurium
Salmonella typhimurium [11] = assay: Mutagenic effect on Salmonella Typhimurium TA100 by Ames test; type: toxicity, organism-based; conditions: salmonella enterica subsp. enterica serovar typhimurium
Macaca fascicularis [12] = assay: Half life in monkey at 10 umol/kg, po; conditions: cynomolgus monkey, in vivo
Macaca fascicularis [13] = assay: Bioavailability in monkey at 10 umol/kg, po; conditions: cynomolgus monkey, in vivo
Macaca fascicularis [14] = assay: Plasma clearance in monkey at 10 umol/kg, po; conditions: cynomolgus monkey
[15] = Bioavailability in rat; type: ADME, organism-based; conditions: in vivo

Sequence of Growth hormone secretagogue receptor type 1 (Q92847 whole entry): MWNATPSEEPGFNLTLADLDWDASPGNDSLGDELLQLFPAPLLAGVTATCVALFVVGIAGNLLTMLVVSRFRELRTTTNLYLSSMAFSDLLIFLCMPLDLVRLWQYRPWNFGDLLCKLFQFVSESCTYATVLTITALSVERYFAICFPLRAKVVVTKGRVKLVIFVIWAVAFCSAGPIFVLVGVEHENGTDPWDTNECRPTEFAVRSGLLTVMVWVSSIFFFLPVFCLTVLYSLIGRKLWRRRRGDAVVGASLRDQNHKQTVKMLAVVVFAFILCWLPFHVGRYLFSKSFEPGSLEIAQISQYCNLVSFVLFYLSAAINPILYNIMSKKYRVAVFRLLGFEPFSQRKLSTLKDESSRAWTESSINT
Sequence of Cytochrome P450 2C19 (P33261 whole entry): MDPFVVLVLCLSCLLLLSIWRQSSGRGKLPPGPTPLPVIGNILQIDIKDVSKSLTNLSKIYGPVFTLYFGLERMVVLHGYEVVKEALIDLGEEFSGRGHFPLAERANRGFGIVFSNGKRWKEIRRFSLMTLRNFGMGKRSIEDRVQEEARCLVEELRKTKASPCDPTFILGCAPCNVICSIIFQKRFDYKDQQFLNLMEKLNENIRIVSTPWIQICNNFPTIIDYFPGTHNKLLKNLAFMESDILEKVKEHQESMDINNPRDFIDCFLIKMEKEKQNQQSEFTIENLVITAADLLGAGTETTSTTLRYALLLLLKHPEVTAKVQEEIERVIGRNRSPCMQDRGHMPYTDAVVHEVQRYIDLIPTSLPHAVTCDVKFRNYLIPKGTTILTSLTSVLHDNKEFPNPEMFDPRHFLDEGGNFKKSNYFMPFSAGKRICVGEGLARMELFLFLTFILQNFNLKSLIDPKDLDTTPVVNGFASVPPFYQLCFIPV
Sequence of Cytochrome P450 3A4 (P08684 whole entry): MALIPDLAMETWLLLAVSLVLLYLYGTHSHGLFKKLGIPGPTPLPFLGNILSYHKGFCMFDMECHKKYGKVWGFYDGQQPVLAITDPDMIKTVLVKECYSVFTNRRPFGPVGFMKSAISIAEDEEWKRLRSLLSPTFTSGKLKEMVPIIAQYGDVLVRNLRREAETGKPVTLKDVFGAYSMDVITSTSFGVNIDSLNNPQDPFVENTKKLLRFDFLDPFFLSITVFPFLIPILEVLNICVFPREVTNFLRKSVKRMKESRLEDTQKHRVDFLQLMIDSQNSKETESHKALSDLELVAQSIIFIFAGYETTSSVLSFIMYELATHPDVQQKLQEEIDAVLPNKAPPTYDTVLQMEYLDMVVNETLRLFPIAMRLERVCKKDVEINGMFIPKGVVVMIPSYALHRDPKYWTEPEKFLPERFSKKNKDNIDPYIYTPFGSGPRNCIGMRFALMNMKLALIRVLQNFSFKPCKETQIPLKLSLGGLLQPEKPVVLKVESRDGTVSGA
Sequence of Cytochrome P450 2C9 (P11712 whole entry): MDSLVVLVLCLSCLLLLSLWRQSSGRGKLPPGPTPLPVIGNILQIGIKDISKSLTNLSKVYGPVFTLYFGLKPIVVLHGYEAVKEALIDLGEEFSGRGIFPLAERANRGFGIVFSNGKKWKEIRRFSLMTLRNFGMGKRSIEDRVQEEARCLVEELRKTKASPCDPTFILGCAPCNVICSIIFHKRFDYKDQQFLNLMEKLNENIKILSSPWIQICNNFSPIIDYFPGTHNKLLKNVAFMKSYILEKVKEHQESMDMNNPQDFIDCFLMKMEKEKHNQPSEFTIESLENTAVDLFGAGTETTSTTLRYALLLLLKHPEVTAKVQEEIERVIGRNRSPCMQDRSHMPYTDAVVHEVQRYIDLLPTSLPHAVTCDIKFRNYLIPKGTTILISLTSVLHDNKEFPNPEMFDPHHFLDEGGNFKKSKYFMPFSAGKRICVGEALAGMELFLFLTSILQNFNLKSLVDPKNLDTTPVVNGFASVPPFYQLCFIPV
Sequence of Cytochrome P450 2D6 (P10635 whole entry): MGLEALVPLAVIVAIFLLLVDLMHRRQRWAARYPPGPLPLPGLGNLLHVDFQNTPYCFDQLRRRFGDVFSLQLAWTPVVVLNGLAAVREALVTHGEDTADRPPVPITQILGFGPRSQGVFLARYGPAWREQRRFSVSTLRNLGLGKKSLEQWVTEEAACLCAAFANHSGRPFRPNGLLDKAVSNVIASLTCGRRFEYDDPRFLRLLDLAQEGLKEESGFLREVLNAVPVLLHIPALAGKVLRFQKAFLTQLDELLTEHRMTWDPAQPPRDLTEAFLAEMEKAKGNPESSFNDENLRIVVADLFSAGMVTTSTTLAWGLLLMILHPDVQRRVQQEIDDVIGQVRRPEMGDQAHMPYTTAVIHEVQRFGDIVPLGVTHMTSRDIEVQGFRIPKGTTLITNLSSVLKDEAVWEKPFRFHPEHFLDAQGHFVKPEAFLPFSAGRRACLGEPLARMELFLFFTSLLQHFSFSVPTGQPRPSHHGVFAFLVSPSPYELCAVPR

Compound: CC(C)(N)C(=O)N[C@H](COCc1ccccc1)c1nnnn1CCOC(=O)NCCc1cccc(O)c1
- EC50 [1]: 7.9 nM

Compound: CC(=O)NCCCCNC(=O)OCCn1nnnc1[C@@H](COCc1ccccc1)NC(=O)C(C)(C)N
- EC50 [1]: 82.5 nM

Compound: CC(C)(N)C(=O)N[C@H](COCc1ccccc1)c1nnnn1CCOC(=O)NCCCCO
- EC50 [1]: 1.9 nM
- ED50 (Rattus norvegicus): 0.08 µmol/kg
- Activity (Canis familiaris [2]): Active
- bioavailability [3]: 9%
- half-life [4]: 0.7 h
- bioavailability [5]: 40%
- half-life [6]: 2.3 h
- CL/F [7]: 213 mL/min/kg
- clearance (Canis familiaris [8]): 21 mL/min/kg
- Activity (Hepatocyte): Non-toxic
- IC50 (Cytochrome P450 3A4): > 100000 nM
- IC50 (Cytochrome P450 2C9): > 100000 nM
- IC50 (Cytochrome P450 2C19): > 100000 nM
- IC50 (Cytochrome P450 2D6): > 100000 nM
- IC50 (Cytochrome P450 1A2): > 100000 nM
- solubility [9]: > 100 mg/mL
- Activity (Salmonella typhimurium [10]): Non-toxic
- Activity (Salmonella typhimurium [11]): Non-toxic
- half-life (Macaca fascicularis [12]): 1.1 h
- bioavailability (Macaca fascicularis [13]): 12%
- CL/F (Macaca fascicularis [14]): 37 mL/min/kg

Compound: CC(C)(N)C(=O)N[C@H](COCc1ccccc1)c1nnnn1CCOC(=O)NCCCCCO
- EC50 [1]: 14.6 nM

Compound: CC(C)(N)C(=O)N[C@H](COCc1ccccc1)c1nnnn1CCOC(=O)NCCCn1ccnc1
- EC50 [1]: 45.3 nM

Compound: CC(C)(N)C(=O)N[C@H](COCc1ccccc1)c1nnnn1CCOC(=O)N1CC[C@@H](O)C1
- EC50 [1]: 1 nM

Compound: CC1(O)CCN(C(=O)OCCn2nnnc2[C@@H](COCc2ccccc2)NC(=O)C(C)(C)N)C1 (stereo partly drawn)
- EC50 [1]: 10.1 nM

Compound: CC(=O)N[C@@H]1CCN(C(=O)OCCn2nnnc2[C@@H](COCc2ccccc2)NC(=O)C(C)(C)N)C1
- EC50 [1]: 3.3 nM
- bioavailability [15]: < 5%

Compound: CN(CCCCO)C(=O)OCCn1nnnc1[C@@H](COCc1ccccc1)NC(=O)C(C)(C)N
- EC50 [1]: 3.8 nM

Compound: CC(C)(N)C(=O)N[C@H](COCc1ccccc1)c1nnnn1CCOC(=O)NCCCO
- EC50 [1]: 5.5 nM

Compound: CC(C)(N)C(=O)N[C@H](COCc1ccccc1)c1nnnn1CCOC(=O)NC[C@H]1CCCO1
- EC50 [1]: 9.5 nM

Compound: CC(C)(N)C(=O)N[C@H](COCc1ccccc1)c1nnnn1CCOC(=O)NCCO
- EC50 [1]: 3 nM
